# Source: PubChem BioAssay (The Scripps Research Institute Molecular Screening Center)
# mABHD4 FP: inhibits mouse alpha/beta hydrolase domain 4; Q8VD66; AID 720543; purified mABHD4, FP-Rh probe fluorescence polarization; inhibition, % at 8.92 µM; 370,000 tested, 0.54% active;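 active = inhibition exceeding the mean over every tested compound plus 3 SD, cut at about 30% in these data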;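 note: 0% = plate median of compound wells and 100% = S159A mutant with DMSO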
#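 Doses – 8.92 µM, single dose · Material – wild-type mouse ABHD4 protein · Replication – single well per compound (singlicate) · Measure – percent inhibition of probe binding, normalized to plate controls · Schedule – 45 min compound pre-incubation plus 60 min probe step, 25 °C · Detection – fluorescence polarization with parallel and perpendicular emission, 525/598 nm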
# SIAE inh: blocks human sialic acid acetylesterase. Q9HAT2. inhibition, % at 9.66 µM. AID 1053197. 370,000 tested, 0.69% active. SIAE FP-Rh probe binding, fluorescence polarization;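 active = inhibition above a cutoff: mean of compounds within the control limits plus 3 SD of those, cut at about 17% in these data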;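 note: 0% = plate median of compound wells and 100% = probe without SIAE protein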
# HTRA1 inh: HTRA1 (human) protease inhibition; recombinant HTRA1, FP-rhodamine activity-based probe, fluorescence polarization; inhibition, % at 5.96 µM; Q92743; AID 504803; 340,000 tested, 0.5% active; in the data active = inhibition above about 36%;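 note: 0% = enzyme with DMSO and 100% = wells lacking enzyme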
# Target sequence (Q92743 whole entry, looked up): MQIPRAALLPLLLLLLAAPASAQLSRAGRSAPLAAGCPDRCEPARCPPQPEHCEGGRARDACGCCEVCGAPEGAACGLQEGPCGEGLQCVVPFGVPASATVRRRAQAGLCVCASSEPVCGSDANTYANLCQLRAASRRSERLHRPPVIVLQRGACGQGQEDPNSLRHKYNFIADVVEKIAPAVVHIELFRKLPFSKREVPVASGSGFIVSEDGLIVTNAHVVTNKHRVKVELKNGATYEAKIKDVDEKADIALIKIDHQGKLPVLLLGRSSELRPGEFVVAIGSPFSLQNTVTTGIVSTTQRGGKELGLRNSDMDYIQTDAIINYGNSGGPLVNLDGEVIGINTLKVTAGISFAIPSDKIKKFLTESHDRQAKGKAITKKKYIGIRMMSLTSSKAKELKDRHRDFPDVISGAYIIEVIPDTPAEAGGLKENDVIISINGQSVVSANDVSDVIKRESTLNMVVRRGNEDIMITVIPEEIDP
# DAGLB inh: diacylglycerol lipase beta (human) inhibition; Q8NCG7; HEK293T DAGLB membrane lysate, EnzChek fluorogenic substrate; inhibition, % at 5.17 µM; 340,000 tested, 0.059% active; in the data active = inhibition above about 34%;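 note: 0% = enzyme with vehicle and 100% = wells lacking enzyme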
# TCR CD3 inh: human TCR-CD3 binding inhibition. 360,000 tested, 0.37% active. inhibition, % at 9.4 µM. TAMRA-labeled TCR probe fluorescence, biochemical. AID 651800; in the data active = inhibition above about 19%;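 note: recombinant mutant TCR 2C K166C tagged with TAMRA read by polarization; 0% = receptor in buffer alone and 100% = receptor with positive control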
# mABHD4 conf: ABHD4 (mouse) inhibition, FP confirmation. 1,800 tested, 55% active. shares compounds with mABHD4 FP. purified mABHD4, FP-Rh probe fluorescence polarization. inhibition, % at 8.92 µM;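 active = mean inhibition across replicates above the hit cutoff set in the primary screen, cut at about 30% in these data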;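 note: 0% = wild-type ABHD4 with DMSO and 100% = catalytically dead S159A mutant with DMSO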
# * hit, by the source's call; . = no result given. Compounds with a hit are over-represented: about 1.6% of the library has one in this group of screens.
SMILES,mABHD4 FP,SIAE inh,HTRA1 inh,DAGLB inh,TCR CD3 inh,mABHD4 conf
O=C(N1CCC(Cc2ccccc2)CC1)n1ncc(C(O)(c2ccccc2)c2ccccc2)n1,76.6*,-3.2,.,.,.,68.8*
COC(=O)C1=C(C)N(Cc2cccc(C(F)(F)F)c2)C(=NCc2ccc3c(c2)OCO3)NC1c1ccc(Cl)cc1 (stereo not drawn),39.9*,-2.6,.,.,8.7,82.2*
Cc1ccc(N/C=C/C(=O)c2cccs2)cc1C,-4.5,-0.5,.,.,10.7,.
Cc1ccc(NC(=O)c2ccc(CS(=O)(=O)Cc3ccccc3C)o2)cc1C,1.7,-2.3,.,.,.,.
N=c1c2c(ccn1Cc1ccccc1)Oc1ccc3ccccc3c1C2c1ccccc1 (stereo not drawn),-99.3,-110.2,.,.,.,.
COC(=O)C1CN(Cc2ccccc2)CCS(=O)(=O)N1Cc1cn(Cc2cccc(Cl)c2)nn1 (stereo not drawn),3.9,-1.1,.,.,.,.
CC(C)[C@@H]1CC[C@@H](C)C[C@H]1OC[B-](F)(F)F,42.5*,7.9,.,.,-6.0,47.4*
O=C(CN1CCN(c2ccc(O)cc2)CC1)Nc1ccccc1C(=O)NCCc1ccccc1,32.3*,10.3,26.6,2.4,-5.7,20.9
CC(C)CNC(=O)OCc1cn(Cc2cc(F)cc(F)c2)nn1,4.5,-1.2,.,.,.,.
C[C@H]1C(C(=O)N(C)C2CCCCC2)=Cc2c(n(-c3ccc(F)cc3)c(=O)n2CCCOc2ccccc2)C=C1c1ccccc1,6.8,-1.3,.,.,-3.0,.
O=C(OCc1cn(Cc2ccc(F)cc2F)nn1)N1CCCC1,-3.8,-0.4,.,.,.,.
Cc1cc(Cl)c(S(=O)(=O)Nc2ccc3c(c2)OCO3)cc1OCC(=O)NC1CCCCC1,29.6*,-1.9,-14.2,3.5,0.2,2.6
N#CCC[C@@H]1CC[C@]2(CCCN(S(=O)(=O)c3ccccc3)C2)O1,-10.4,0.1,.,.,.,.
Cc1nc2cc(-c3ccc(Br)cc3)[nH]n2c(=O)c1Cl,1.3,0.0,5.2,4.5,0.7,.
O=C1NN(c2ccc(Cl)c(Cl)c2)C(=O)/C1=C/c1ccc(-c2ccccc2C(=O)O)o1,30.9*,3.9,2.4,28.1,-3.7,65.3*
O=[N+]([O-])c1ccccc1C(=Nc1ccccc1)c1c(O)cc(O)cc1O,30.3*,8.6,3.6,30.9,-0.8,2.7
CC(=O)Nc1ccc(-c2csc(N/N=C(/C)c3ccccc3)n2)cc1,19.0,10.7,34.2,4.2,-9.7,.
COc1ccc(S(=O)(=O)N(C(=O)C(C)C)c2ccc3oc(=O)sc3c2)cc1,-27.2,-41.2,20.9,6.6,-9.3,.
CN(c1ccccc1)c1ccc(/C=C(\CCC(=O)O)c2nc3ccccc3s2)cc1[N+](=O)[O-],68.6*,13.8,31.0,27.2,3.4,61.9*
CC(NCc1ccco1)C(=O)N1CCN(c2ccc(F)cc2)CC1 (stereo not drawn),-2.6,4.8,.,.,.,.
COc1ccc(/C=N/NC(=S)Nc2ccccc2[N+](=O)[O-])cc1O,44.2*,-0.7,15.7,7.8,7.7,24.2
COc1ccc(NC(C)=O)cc1S(=O)(=O)Nc1ccccc1C(=O)NCCc1ccccc1,-4.9,-12.4,-3.2,0.6,1.1,.
C=CCN1C(=O)[C@H](CC(=O)NCC23CC4CC(CC(C4)C2)C3)[C@@]2(C(=O)OCC)CCCC=C12,-2.4,-0.6,.,.,.,.
CCCCNC(=O)NS(=O)(=O)c1ccc(NC(=O)CSc2nnc(-c3cccs3)n2-c2ccc(OC)cc2)cc1,-7.2,-9.7,.,.,.,.
O=C(Cc1c[nH]c2ccccc12)Nc1ccc(Nc2cccnc2)c(-c2cc(F)cc(F)c2)c1,7.9,14.6,.,.,5.0,.
SMILES,mABHD4 FP,SIAE inh,HTRA1 inh,DAGLB inh,TCR CD3 inh,mABHD4 conf
COC(=O)C1=C(C)N(Cc2ccc(C(F)(F)F)cc2)C(=NCc2ccccc2)NC1c1cccc(Cl)c1 (stereo not drawn),36.7*,6.7,.,.,5.1,44.3*
COc1ccccc1CNc1nc(NCCOc2ccccc2Cl)c2sccc2n1,30.6*,10.3,.,.,-0.3,69.2*
CC(C)(C)/C(O)=C/c1nc2cc(Cl)ccc2oc1=O,31.8*,-1.0,18.3,-5.3,-5.1,3.2
CCOc1ccc(NS(=O)(=O)c2ccc(Cl)c(N=Nc3c(O)[nH]c(=S)[nH]c3=O)c2)cc1Br,39.4*,7.6,14.5,29.1,-5.0,52.1*
O=C(O)c1ccc(N/N=C/c2ccc(-c3ccc(Br)cc3)o2)cc1,42.5*,2.8,16.3,3.0,3.8,84.1*
O=C(C=Cc1ccccc1)c1cc(Br)ccc1O,-6.7,-3.6,-16.4,-14.8,-4.0,.
Cc1nn(-c2ccccc2)c2sc(C(=O)N3CCN(Cc4ccc(F)cc4)CC3)cc12,-14.6,-12.4,.,.,.,.
CCOc1cc(/C=C2/C(=O)NN(c3cccc(Cl)c3)C2=O)ccc1O,35.6*,5.7,-4.3,21.7,-4.7,38.0*
O=C(CSC1=NNC(c2ccccn2)S1)Nc1cccc(Cl)c1 (stereo not drawn),35.9*,-1.2,.,.,-12.0,-9.5
Cc1ccc(S(=O)(=O)NNC(=O)C(=O)NNc2ccccn2)cc1,42.2*,-3.2,4.5,-1.1,-3.0,34.6*
Cc1sc2nc(SCC(=O)c3ccc(O)c(O)c3)n(C)c(=O)c2c1C,27.4,-24.8,.,.,.,.
Cc1ccccc1S(=O)(=O)N(C)C[C@@H]1OCc2cn(nn2)CCCC(=O)N([C@@H](C)CO)C[C@H]1C,4.6,-0.7,.,.,11.1,.
FC(F)(F)c1cccc(N2CCN(C(=S)Nc3nccc4ccccc34)CC2)c1,-0.9,-0.9,.,.,.,.
COc1ccccc1/C=N/NC(=O)c1cc2c(OC)c(OC)ccc2[nH]1,4.9,10.0,-1.1,3.3,-1.9,.
CC(=O)Nc1c(O)nc(SCc2ccccc2C#N)[nH]c1=O,2.7,1.3,2.3,0.5,-4.4,.
COC(=O)c1cc(-c2ccccc2)sc1N,-0.2,4.8,3.0,-1.2,-5.0,.
O=C(O)c1[nH]c2ccccc2c1C(c1cc(Br)ccc1O)c1c(C(=O)O)[nH]c2ccccc12,43.3*,3.9,1.4,13.6,8.7,47.2*
CCCC(=O)Nc1nc(C)c(-c2csc(Nc3cc(OC)ccc3OC)n2)s1,31.6*,2.9,30.1,3.6,0.1,57.8*
Cc1ccc(CN2C(=O)N/C(=C\c3ccc(-c4ccc(C(=O)O)cc4C)o3)C2=O)cc1,42.9*,-0.1,5.2,4.1,6.4,39.7*
O=C(O)c1ccc(NS(=O)(=O)c2ccc3c(c2)C2C=CCC2C(c2ccccc2F)N3)cc1 (stereo not drawn),42.2*,6.3,21.6,6.2,-1.3,25.7
Oc1ccc(N2CCN(Cc3cc4c(cc3Br)OCCO4)CC2)cc1,33.8*,10.1,17.8,3.4,5.7,14.3
Cn1c(-c2ccsc2)c(-c2cccs2)c2cc(-c3ccc4cc[nH]c4c3)ccc21,34.9*,12.5,18.8,0.3,-4.6,39.7*
CNc1ccc(/C=C(\CCC(=O)O)c2nc3ccccc3s2)cc1[N+](=O)[O-],47.4*,-14.0,8.5,29.6,0.6,54.3*
CCN(CC)S(=O)(=O)c1ccc(N2CCCC2)c(C(=O)OCC(=O)Nc2cc(C)on2)c1,45.1*,-6.2,-23.8,-3.0,-13.0,60.9*
